Consider nine molecules from ChEMBL document CHEMBL4229397, “N-(7-Cyano-6-(4-fluoro-3-(2-(3-(trifluoromethyl)phenyl)acetamido)phenoxy)benzo[d]thiazol-2-yl)cyclopropanecarboxamide (TAK632) Promotes Inhibition of BRAF through the Induction of Inhibited Dimers” (J Med Chem, 2018).

Experiment [1] deals with T1, Serine/threonine-protein kinase B-raf (Homo sapiens, UniProt P15056). The experiment can be described thus: Inhibition of N-terminal 6x-His-tagged BRAF kinase domain (unknown origin) expressed in baculovirus infected Sf9 insect cells co-expressing mouse p50cdc37 using C-terminal His-tagged/N-terminal GST-tagged full length human MEK1 as substrate after 1 hr by ELISA. The procedure, abridged: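 His-tagged BRAF kinase domain (residues 442–724, WT or V600E) was preincubated with inhibitor 1 h at room temperature in 50 mM HEPES pH 7.0, 50 mM NaCl. It was then added to GST-MEK1 bound on glutathione plates, with 100 μM ATP final in 50 mM HEPES pH 7.0, 200 mM NaCl, 20 mM MgCl2, for 30 min at 37 °C. Phospho-MEK (S217/S221) was read by chemiluminescent ELISA. Curves run in duplicate/triplicate, min–max normalized, IC50 from log(inhibitor)–response fit.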
T1 sequence (P15056 whole entry, the tested form may be a part): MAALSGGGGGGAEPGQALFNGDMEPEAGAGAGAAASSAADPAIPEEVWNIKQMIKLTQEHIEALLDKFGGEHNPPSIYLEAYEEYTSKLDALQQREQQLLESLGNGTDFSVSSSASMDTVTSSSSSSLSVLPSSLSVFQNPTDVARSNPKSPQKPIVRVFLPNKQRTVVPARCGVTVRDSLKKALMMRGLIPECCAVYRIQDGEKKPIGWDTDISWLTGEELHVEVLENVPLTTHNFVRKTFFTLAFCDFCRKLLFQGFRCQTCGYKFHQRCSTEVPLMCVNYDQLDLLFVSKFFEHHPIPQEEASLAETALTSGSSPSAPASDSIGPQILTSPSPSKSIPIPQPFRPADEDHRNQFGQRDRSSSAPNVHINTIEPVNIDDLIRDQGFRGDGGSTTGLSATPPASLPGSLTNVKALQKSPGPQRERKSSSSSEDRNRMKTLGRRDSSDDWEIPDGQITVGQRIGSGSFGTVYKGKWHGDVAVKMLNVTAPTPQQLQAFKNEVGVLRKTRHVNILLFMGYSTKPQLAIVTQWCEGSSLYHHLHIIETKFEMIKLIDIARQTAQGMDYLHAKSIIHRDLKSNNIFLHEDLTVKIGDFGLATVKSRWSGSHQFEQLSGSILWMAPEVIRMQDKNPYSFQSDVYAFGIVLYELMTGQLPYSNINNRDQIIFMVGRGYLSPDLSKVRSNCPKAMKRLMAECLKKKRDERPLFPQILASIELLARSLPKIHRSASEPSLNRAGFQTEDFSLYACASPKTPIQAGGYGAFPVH
(In an ELISA, binding on a coated surface is turned into a signal by an enzyme label.)

Experiment [2] has as its target Serine/threonine-protein kinase B-raf (Homo sapiens, UniProt P15056, V600E). Briefly: Inhibition of N-terminal 6x-His-tagged BRAF V600E mutant (unknown origin) expressed in baculovirus infected Sf9 insect cells co-expressing mouse p50cdc37 using C-terminal His-tagged/N-terminal GST-tagged full length human MEK1 as substrate after 1 hr by ELISA. The procedure, abridged:
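ELISA: GST-MEK1 bound to glutathione-coated plate 1 h, room temperature. Insect-cell His-BRAF V600E (1:1000 dilution) preincubated with inhibitor 1 h, room temperature, then reacted with 100 μM ATP in 50 mM HEPES pH 7.0, 200 mM NaCl, 20 mM MgCl2, 30 min, 37 °C. Anti-pMEK S217/S221, HRP secondary, chemiluminescence. Duplicate or triplicate, min–max normalized, log(inhibitor)-response IC50.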

In experiment [3] the test system is Serine/threonine-protein kinase B-raf (Homo sapiens), P15056 [V600E]. Briefly: Induction of N-terminal 6x-His-tagged BRAF V600E mutant (unknown origin) dimer formation expressed in baculovirus infected Sf9 insect cells co-expressing mouse p50cdc37 at 20 uM by sedimentation velocity method.
Serine/threonine-protein kinase B-raf (Homo sapiens), P15056 [V600E], sequence (P15056 whole entry V600E): as the sequence (P15056 whole entry, the tested form may be a part) above, with V600E counted along it
In experiment [4] the target is T1, Serine/threonine-protein kinase B-raf. The experiment can be described thus: Induction of N-terminal 6x-His-tagged BRAF (unknown origin) dimer formation expressed in baculovirus infected Sf9 insect cells co-expressing mouse p50cdc37 at 200 uM measured after trypsin digestion for 30 mins by coomassie blue staining-based SDS-PAGE method.
Experiment [5] deals with Serine/threonine-protein kinase B-raf (Homo sapiens), P15056 [V600E]. The experiment can be described thus: Induction of N-terminal 6x-His-tagged BRAF V600E mutant (unknown origin) dimer formation expressed in baculovirus infected Sf9 insect cells co-expressing mouse p50cdc37 at 10 uM by sedimentation velocity method.
Experiment [6] addresses T1, Serine/threonine-protein kinase B-raf. Briefly: Induction of N-terminal 6x-His-tagged BRAF (unknown origin) dimer formation expressed in baculovirus infected Sf9 insect cells co-expressing mouse p50cdc37 assessed as melting temperature at 125 uM by differential scanning calorimetric method. For orientation: Differential scanning calorimetry records heat flow against a reference as temperature is scanned.

The target is the same in experiment [7]. Briefly: Induction of N-terminal 6x-His-tagged BRAF (unknown origin) dimer formation expressed in baculovirus infected Sf9 insect cells co-expressing mouse p50cdc37 assessed as melting temperature at 250 uM by differential scanning calorimetric method (reference value: 37.84 degC).
Experiment [8] has the same target. Briefly: Induction of N-terminal 6x-His-tagged BRAF (unknown origin) dimer formation expressed in baculovirus infected Sf9 insect cells co-expressing mouse p50cdc37 assessed as melting temperature at 75 uM by differential scanning calorimetric method (reference value: 37.84 degC).
The target is the same in experiment [9]. The experiment can be described thus: Induction of N-terminal 6x-His-tagged BRAF (unknown origin) dimer formation expressed in baculovirus infected Sf9 insect cells co-expressing mouse p50cdc37 at 15 uM by sedimentation velocity method.

Calls of active or inactive are those of the source. No cut-off for these calls is given here.

Serine/threonine-protein kinase B-raf (Homo sapiens, UniProt P15056, V600E), sequence (P15056 2-766 V600E limits assumed): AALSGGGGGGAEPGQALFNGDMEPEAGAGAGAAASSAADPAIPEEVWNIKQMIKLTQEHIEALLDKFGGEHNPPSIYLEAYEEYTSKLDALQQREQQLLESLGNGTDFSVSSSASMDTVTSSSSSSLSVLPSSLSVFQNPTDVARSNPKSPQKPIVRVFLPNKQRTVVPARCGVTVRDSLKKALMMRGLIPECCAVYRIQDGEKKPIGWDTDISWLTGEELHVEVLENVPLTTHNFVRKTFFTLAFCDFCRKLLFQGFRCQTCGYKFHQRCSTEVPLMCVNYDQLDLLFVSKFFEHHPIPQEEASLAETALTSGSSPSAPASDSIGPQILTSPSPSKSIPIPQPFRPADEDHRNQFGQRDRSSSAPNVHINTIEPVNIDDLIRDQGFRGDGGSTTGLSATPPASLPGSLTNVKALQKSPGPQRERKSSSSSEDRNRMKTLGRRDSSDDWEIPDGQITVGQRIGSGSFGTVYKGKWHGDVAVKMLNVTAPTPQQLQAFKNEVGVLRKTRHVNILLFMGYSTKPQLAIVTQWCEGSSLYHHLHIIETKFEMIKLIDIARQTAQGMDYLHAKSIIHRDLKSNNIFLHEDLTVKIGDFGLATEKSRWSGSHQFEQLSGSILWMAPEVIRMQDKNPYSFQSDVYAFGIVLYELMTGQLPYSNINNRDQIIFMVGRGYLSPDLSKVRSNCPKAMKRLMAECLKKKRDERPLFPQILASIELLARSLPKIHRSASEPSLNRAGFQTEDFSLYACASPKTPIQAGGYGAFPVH

In the case of `COCCOCC(=O)Nc1nc2ccc(Oc3ccc(F)c(NC(=O)Cc4cccc(C(F)(F)F)c4)c3)c(C#N)c2s1`, the IC50 in experiment [1] came out at 0.00575 µM.
`N#Cc1c(Oc2ccc(F)c(NC(=O)Cc3cccc(C(F)(F)F)c3)c2)ccc2nc(NC(=O)COCCOCCOCCOCCOCC(=O)Nc3nc4ccc(Oc5ccc(F)c(NC(=O)Cc6cccc(C(F)(F)F)c6)c5)c(C#N)c4s3)sc12`: the IC50 was 0.0738 µM in experiment [2] and 0.0855 to 0.0902 µM in experiment [1]. Also, the result in experiment [3] was inactive.
Regarding `N#Cc1c(Oc2ccc(F)c(NC(=O)Cc3cccc(C(F)(F)F)c3)c2)ccc2nc(NC(=O)COCCOCCOCC(=O)Nc3nc4ccc(Oc5ccc(F)c(NC(=O)Cc6cccc(C(F)(F)F)c6)c5)c(C#N)c4s3)sc12`, the IC50 was 0.0739 µM in [2] and 0.0872 to 0.132 µM in [1]. In addition, the result in experiment [4], in [5], in [3] and in experiment [9] was inactive. Besides, the figures for the Tm in [6], in [7] and in [8] were 38.7 to 59.6 °C, 40.1 to 62.6 °C and 38.4 to 58.6 °C, respectively.
Take `N#Cc1c(Oc2ccc(F)c(NC(=O)Cc3cccc(C(F)(F)F)c3)c2)ccc2nc(NC(=O)COCCOCCOCCOCCOCCOCCOCC(=O)Nc3nc4ccc(Oc5ccc(F)c(NC(=O)Cc6cccc(C(F)(F)F)c6)c5)c(C#N)c4s3)sc12`: the results for the 50% inhibitory concentration (IC50) in [2] and in experiment [1] were 0.352 µM and 0.732 µM, respectively.
For `N#Cc1c(Oc2ccc(F)c(NC(=O)Cc3cccc(C(F)(F)F)c3)c2)ccc2nc(NC(=O)C3CC3)sc12`, the IC50 in [2] is 0.00446 µM; in experiment [1] it was 0.00323 to 0.00711 µM. The result in [4], in experiment [5] and in experiment [9] was Active. In addition, the Tm in experiment [6] amounted to 68.7 °C.
Regarding `N#Cc1c(Oc2ccc(F)c(NC(=O)Cc3cccc(C(F)(F)F)c3)c2)ccc2nc(NC(=O)COCCOCCOCC(=O)Nc3nccs3)sc12`, the outcome in [4] was Active. For the same molecule, the Tm in experiment [6] worked out at 63.3 °C. Further, the IC50 in experiment [1] amounted to 0.0203 µM.
Consider `CCCS(=O)(=O)Nc1ccc(F)c(C(=O)c2c[nH]c3ncc(-c4ccc(Cl)cc4)cc23)c1F`, for which the result in [4] and in [9] was inactive.
In the case of `N#Cc1c(Oc2ccc(F)c(NC(=O)Cc3cccc(C(F)(F)F)c3)c2)ccc2nc(NC(=O)COCC(=O)Nc3nc4ccc(Oc5ccc(F)c(NC(=O)Cc6cccc(C(F)(F)F)c6)c5)c(C#N)c4s3)sc12`, the IC50 is 0.421 µM in experiment [2] and 0.537 µM in experiment [1].
As for `N#Cc1c(Oc2ccc(F)c(NC(=O)Cc3cccc(C(F)(F)F)c3)c2)ccc2nc(NC(=O)COCCOCCOCCOCC(=O)Nc3nc4ccc(Oc5ccc(F)c(NC(=O)Cc6cccc(C(F)(F)F)c6)c5)c(C#N)c4s3)sc12`, the IC50 is 0.168 µM in experiment [2] and 0.616 µM in experiment [1].

As a reminder, the IC50 is the concentration at which inhibition is half-maximal. High values mean lower potency, low ones higher potency.
